Active and inactive are the calls of the source. The rule behind the calls is not given here.
How the values were obtained:
OVCAR-5 = experiment: Cytotoxicity against human OVCAR5 cells after 48 hrs by sulforhodamine B assay; type: functional; settings: OVCAR-5, 48 h
NCI-H460 [1] = experiment: Cytotoxicity against human NCI-H460 cells assessed as cell death in serum free medium at 1000 nM after 12 hrs by Hoechst 33342/propidium iodide staining based fluorescence microscopy; type: functional
Summary of the method: (§1)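 NCI-H460 human lung cancer cells exposed 12 h to 10 nM–10 μM drug, including a 50 nM single-concentration test. Nuclei were stained with Hoechst 33342 and necrotic cells with propidium iodide. Apoptotic cells were scored by condensed or fragmented blue nuclei and necrotic cells by red PI staining. Total cell death (apoptosis plus necrosis) was recorded; N = 6.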

CAKI-1 = experiment: Cytotoxicity against human Caki1 cells after 48 hrs by sulforhodamine B assay; type: functional; settings: CAKI-1, 48 h
NCI-H460 [2] = experiment: Cytotoxicity against human NCI-H460 cells assessed as cell death in serum free medium at 10 nM after 12 hrs by Hoechst 33342/propidium iodide staining based fluorescence microscopy; type: functional; summary of the method: as §1
NCI-H460 [3] = experiment: Cytotoxicity against human NCI-H460 cells assessed as cell viability at 100 nM after 48 hrs by MTT assay; type: functional; settings: NCI-H460, 48 h, read-out: Activity
Summary of the method: (§2)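 Viability of NCI-H460 cells was measured by MTT (mitochondrial enzymatic activity) after 48 h exposure, within a dose series spanning 1 nM–10 μM. N = 9, analysed by two-way ANOVA.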

NCI-H460 [4] = experiment: Cytotoxicity against human NCI-H460 cells assessed as cell death in serum free medium at 250 nM after 12 hrs by Hoechst 33342/propidium iodide staining based fluorescence microscopy; type: functional; summary of the method: as §1
NCI-H460 [5] = experiment: Cytotoxicity against human NCI-H460 cells assessed as cell death in serum free medium at 10000 nM after 12 hrs by Hoechst 33342/propidium iodide staining based fluorescence microscopy; type: functional; summary of the method: as §1
IGROV-1 = experiment: Cytotoxicity against human IGROV1 cells after 48 hrs by sulforhodamine B assay; type: functional; settings: IGROV-1, 48 h
NCI-H460 [6] = experiment: Induction of apoptosis in human NCI-H460 cells in serum free medium at 50 nM after 12 hrs by Hoechst 33342/propidium iodide staining based fluorescence microscopy; type: functional
Summary of the method: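 NCI-H460 cells exposed to a single 50 nM concentration for 12 h. Cells stained with Hoechst 33342 and propidium iodide. Blue cells with condensed or fragmented nuclei were scored as apoptotic and red, ruptured cells as necrotic. Result given as % apoptotic cell death; N = 6, one-way ANOVA.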

HCC 2998 = experiment: Cytotoxicity against human HCC2998 cells after 48 hrs by sulforhodamine B assay; type: functional; settings: HCC 2998, 48 h
T47D = experiment: Cytotoxicity against human T47D cells after 48 hrs by sulforhodamine B assay; type: functional
NCI-H460 [7] = experiment: Cytotoxicity against human NCI-H460 cells assessed as cell death in serum free medium at 25 nM after 12 hrs by Hoechst 33342/propidium iodide staining based fluorescence microscopy; type: functional; summary of the method: as §1
SK-MEL-2 = experiment: Cytotoxicity against human SK-MEL-2 cells after 48 hrs by sulforhodamine B assay; type: functional
SF-539 = experiment: Cytotoxicity against human SF539 cells after 48 hrs by sulforhodamine B assay; type: functional; settings: SF-539, 48 h
NCI-H460 [8] = experiment: Cytotoxicity against human NCI-H460 cells assessed as cell viability at 25 nM after 48 hrs by MTT assay; type: functional; settings: NCI-H460, 48 h, read-out: Activity; summary of the method: as §2
MDA-MB-435 = experiment: Cytotoxicity against human MDA-MB-435 breast cancer cells after 48 hrs by sulforhodamine B assay; type: functional; settings: MDA-MB-435, 48 h
HCT-116 = experiment: Cytotoxicity against human HCT116 cells after 48 hrs by sulforhodamine B assay; type: functional
NCI-H460 [9] = experiment: Cytotoxicity against human NCI-H460 cells assessed as cell viability at 10 nM after 48 hrs by MTT assay; type: functional; settings: NCI-H460, 48 h, read-out: Activity; summary of the method: as §2
NCI-H460 [10] = experiment: Cytotoxicity against human NCI-H460 cells assessed as cell viability at 1000 nM after 48 hrs by MTT assay; type: functional; settings: NCI-H460, 48 h, read-out: Activity; summary of the method: as §2
NCI-H460 [11] = experiment: Growth inhibition of human NCI-H460 cells after 48 hrs by MTT assay; type: functional
Summary of the method: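 NCI-H460 viability measured by MTT (mitochondrial enzymatic activity) after 48 h exposure at 1 nM to 10 μM. GI50 derived from dose-response curves, with N = 9 and two-way ANOVA. Values are the mean of three independent experiments with duplicate determinations.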

K562 = experiment: Cytotoxicity against human K562 cells after 48 hrs by sulforhodamine B assay; type: functional; settings: K562, 48 h
RXF 393 = experiment: Cytotoxicity against human RXF393 cells after 48 hrs by sulforhodamine B assay; type: functional; settings: RXF 393, 48 h
NCI-H460 [12] = experiment: Cytotoxicity against human NCI-H460 cells assessed as cell death in serum free medium at 75 nM after 12 hrs by Hoechst 33342/propidium iodide staining based fluorescence microscopy; type: functional; summary of the method: as §1
NCI-H460 [13] = experiment: Cytotoxicity against human NCI-H460 cells assessed as cell death in serum free medium at 100 nM after 12 hrs by Hoechst 33342/propidium iodide staining based fluorescence microscopy; type: functional; summary of the method: as §1
NCI-H460 [14] = experiment: Cytotoxicity against human NCI-H460 cells assessed as cell death in serum free medium at 50 nM after 12 hrs by Hoechst 33342/propidium iodide staining based fluorescence microscopy; type: functional; summary of the method: as §1
CCRF-CEM = experiment: Cytotoxicity against human CCRF-CEM cells after 48 hrs by sulforhodamine B assay; type: functional
OVCAR-8 = experiment: Cytotoxicity against human OVCAR8 cells after 48 hrs by sulforhodamine B assay; type: functional; settings: OVCAR-8, 48 h
HL-60(TB) = experiment: Cytotoxicity against human HL-60(TB) cells after 48 hrs by sulforhodamine B assay; type: functional; settings: HL-60, 48 h
NCI-H460 [15] = experiment: Ratio of digitoxin IC50 to compound IC50 for human NCI-H460 cells after 12 hrs by Hoechst 33342/propidium iodide staining based fluorescence microscopy; type: functional
NCI-H460 [16] = experiment: Cytotoxicity against human NCI-H460 cells assessed as cell viability after 48 hrs by MTT assay; type: functional; settings: NCI-H460, 48 h
Summary of the method: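 NCI-H460 cells were exposed to drug for 48 h, and viability was read by MTT as mitochondrial enzymatic activity. GI50 was derived from dose-response curves (1 nM–10 μM). Values are from three independent experiments with duplicate determinations, given with standard error of the mean.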

NCI-H460 [17] = experiment: Cytotoxicity against human NCI-H460 cells assessed as cell death in serum free medium at 500 nM after 12 hrs by Hoechst 33342/propidium iodide staining based fluorescence microscopy; type: functional; summary of the method: as §1
U-251 = experiment: Cytotoxicity against human U251 cells after 48 hrs by sulforhodamine B assay; type: functional; settings: U-251, 48 h
NCI-H460 [18] = experiment: Cytotoxicity against human NCI-H460 cells assessed as cell viability at 1 nM after 48 hrs by MTT assay; type: functional; settings: NCI-H460, 48 h, read-out: Activity; summary of the method: as §2
NCI-H460 [19] = experiment: Cytotoxicity against human NCI-H460 cells assessed as cell viability at 500 nM after 48 hrs by MTT assay; type: functional; settings: NCI-H460, 48 h, read-out: Activity; summary of the method: as §2
BT-549 = experiment: Cytotoxicity against human BT549 cells after 48 hrs by sulforhodamine B assay; type: functional; settings: BT-549, 48 h
NCI-H460 [20] = experiment: Induction of apoptosis in human NCI-H460 cells in serum free medium after 12 hrs by Hoechst 33342/propidium iodide staining based fluorescence microscopy; type: functional, cell-based
Summary of the method: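 NCI-H460 cells treated for 12 h at 10 nM to 10 μM. Total cell death (apoptosis plus necrosis) scored by Hoechst 33342/propidium iodide staining, with N = 6 and two-way ANOVA. IC50 obtained by nonlinear regression. Table values are the mean of three independent experiments with duplicate determinations.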

NCI/ADR-RES = experiment: Cytotoxicity against human NCI/ADR-RES cells after 48 hrs by sulforhodamine B assay; type: functional
NCI-H460 [21] = experiment: Cytotoxicity against human NCI-H460 cells assessed as cell viability at 50 nM after 48 hrs by MTT assay; type: functional; settings: NCI-H460, 48 h, read-out: Activity; summary of the method: as §2

With `C[C@@H]1O[C@@H](O[C@H]2CC[C@@]3(C)[C@H](CC[C@@H]4[C@@H]3CC[C@]3(C)[C@@H](C5=CC(=O)OC5)CC[C@]43O)C2)CC[C@H]1O` [RAMNODIGIN] the GI50 (OVCAR-5) was 17.4 nM, the Activity (NCI-H460 [1]) was 100% and the GI50 (CAKI-1) was 3.32 nM. It also gave an Activity (NCI-H460 [2]) of 18.12%, a viability at 0.1 µM (NCI-H460 [3]) of 5% and an Activity (NCI-H460 [4]) of 100%. For the same molecule, the Activity (NCI-H460 [5]) was 100%, the GI50 (IGROV-1) was 5.23 nM and the Activity (NCI-H460 [6]) was 42.463%. For the same molecule, the GI50 (HCC 2998) was 16.5 nM, the GI50 (T47D) was 20.6 nM and the Activity (NCI-H460 [7]) was 22.09%. The GI50 (SK-MEL-2) was “inactive”, the GI50 (SF-539) was 7.8 nM and the viability at 0.025 µM (NCI-H460 [8]) was 7.14%. The GI50 (MDA-MB-435) was 21 nM, the GI50 (HCT-116) was “inactive” and the viability at 0.01 µM (NCI-H460 [9]) was 13.9%. For the same molecule, the viability at 1 µM (NCI-H460 [10]) was 3.25%, the GI50 (NCI-H460 [11]) was “Dose-dependent effect” and the GI50 (NCI-H460 [11]; NCI-H460, 48 h) was 2 nM. For the same molecule, the GI50 (K562) was 19.5 nM, the GI50 (RXF 393) was 1.22 nM and the Activity (NCI-H460 [12]) was 77.04%. For the same molecule, the Activity (NCI-H460 [13]) was 98.61%, the Activity (NCI-H460 [14]) was 52.04% and the GI50 (CCRF-CEM) was 8.49 nM. The GI50 (OVCAR-8) was 2.5 nM, the GI50 (HL-60(TB)) was 2.96 nM and the “Ratio IC50” value (NCI-H460 [15]) was 4. For the same molecule, the GI50 (NCI-H460 [16]) was 1.93 nM, the Activity (NCI-H460 [17]) was 100% and the GI50 (U-251) was 12.7 nM. The viability at 0.001 µM (NCI-H460 [18]) was 77%, the viability at 0.5 µM (NCI-H460 [19]) was 3.69% and the GI50 (BT-549) was 2.41 nM. The Activity (NCI-H460 [20]) was “Dose-dependent effect”, the IC50 (NCI-H460 [20]; NCI-H460, 12 h) was 51.7 nM and the GI50 (NCI/ADR-RES) was 4.12 nM. For the same molecule, the viability at 0.05 µM (NCI-H460 [21]) was 6.18%.

— ChEMBL document CHEMBL1817593, “C5'-Alkyl Substitution Effects on Digitoxigenin α-l-Glycoside Cancer Cytotoxicity” (ACS Med Chem Lett, 2011)
